From ChEMBL document CHEMBL3616416, “Imidazolidine-4-one derivatives in the search for novel chemosensitizers of Staphylococcus aureus MRSA: synthesis, biological evaluation and molecular modeling studies” (Eur J Med Chem, 2015)
Converted amounts (≈) assume the structure as drawn. The source made the active and inactive calls. The calls are words filed in the database; no cut-off is given here.

Experiments:
[1] = target: T1, Methicillin resistance mecR1 protein (Staphylococcus aureus) (UniProt P0A0B1); assay: Inhibition of MecR1 in methicillin-resistant Staphylococcus aureus HEMSA assessed as reduction in neomycin MIC at 0.125 mM incubated for 20 hrs by serial dilution broth microplate method
T1 sequence (whole entry): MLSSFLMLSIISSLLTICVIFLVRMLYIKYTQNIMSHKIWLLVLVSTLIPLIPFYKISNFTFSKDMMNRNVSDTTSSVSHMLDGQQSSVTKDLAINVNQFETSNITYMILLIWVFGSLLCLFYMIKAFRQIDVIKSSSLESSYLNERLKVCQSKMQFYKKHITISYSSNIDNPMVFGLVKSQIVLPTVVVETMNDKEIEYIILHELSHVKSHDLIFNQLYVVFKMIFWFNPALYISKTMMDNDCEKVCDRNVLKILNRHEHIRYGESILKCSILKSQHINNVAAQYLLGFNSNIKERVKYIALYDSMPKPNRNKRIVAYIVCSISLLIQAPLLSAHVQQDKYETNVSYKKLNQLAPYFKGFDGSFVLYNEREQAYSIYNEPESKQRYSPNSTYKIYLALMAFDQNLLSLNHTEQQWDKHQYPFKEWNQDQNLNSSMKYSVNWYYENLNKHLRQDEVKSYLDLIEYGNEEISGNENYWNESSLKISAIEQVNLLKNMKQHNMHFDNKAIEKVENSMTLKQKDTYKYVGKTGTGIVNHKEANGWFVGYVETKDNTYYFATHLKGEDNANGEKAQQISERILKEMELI

Staphylococcus aureus [2] = assay: Potentiation of oxacillin-induced antibacterial activity against Staphylococcus aureus ATCC 25923 assessed as reduction in oxacillin MIC at 0.125 mM incubated for 20 hrs by serial dilution broth microplate method; assay type: functional
[3] = target: T1, Methicillin resistance mecR1 protein (Staphylococcus aureus); assay: Inhibition of MecR1 in methicillin-resistant Staphylococcus aureus HEMSA assessed as reduction in cloxacillin MIC at 0.125 mM incubated for 20 hrs by serial dilution broth microplate method
How it was run: (§1)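 Chemosensitization in MRSA HEMSA 5 measured by CLSI broth microdilution in Mueller-Hinton broth. Serial two-fold dilutions of antibiotic (oxacillin, cloxacillin, ampicillin/sulbactam 2:1, ciprofloxacin or neomycin) combined with compound at fixed concentration not exceeding ¼ of its own MIC. Inoculum OD 0.5 diluted 1:100. Read after 20 h at 37 °C. Result given as fold reduction of antibiotic MIC.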

[4] = Toxicity against HEK293 cells assessed as cell viability at 0.125 mM incubated for 48 hrs by EZ4U colorimetric assay; assay type: cell-based; settings: human, read-out: Activity
How it was run: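 HEK-293 cells in DMEM with 10% FBS, penicillin/streptomycin, 37 °C, 5% CO2; seeded 1.5×10^4 cells/well, 24 h to 60% confluence; compound 0.01–250 µM for 48 h; EZ4U tetrazolium reagent 5 h, absorbance at 492 nm; doxorubicin positive control (0.005–100 µM); four repetitions.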

Staphylococcus aureus [5] = assay: Potentiation of […] antibacterial activity against Staphylococcus aureus ATCC 25923 assessed as reduction in ampicillin and sulbactam MIC MIC incubated for 20 hrs by serial dilution broth microplate method; assay type: functional, organism-based
[6] = target: T1, Methicillin resistance mecR1 protein (Staphylococcus aureus); assay: Inhibition of MecR1 in methicillin-resistant Staphylococcus aureus HEMSA assessed as reduction in ampicillin and sulbactam MIC at 0.125 mM incubated for 20 hrs by serial dilution broth microplate method
How it was run: as §1

Staphylococcus aureus [7] = assay: Resistance index, ratio of MIC for methicillin-resistant Staphylococcus aureus HEMSA to MIC for Staphylococcus aureus ATCC 25923; assay type: functional
Staphylococcus aureus [8] = assay: Antimicrobial activity against methicillin-resistant Staphylococcus aureus HEMSA incubated for 20 hrs by serial dilution broth microplate method; assay type: functional
How it was run: (§2)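 Broth microdilution MIC per CLSI in Mueller-Hinton broth against clinical isolate MRSA HEMSA 5. Bacterial suspension adjusted to OD 0.5, diluted 1:100 and added to serial two-fold dilutions of test agent. Ampicillin/sulbactam used at 2:1 ratio. Growth read after 20 h at 37 °C.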

Staphylococcus aureus [9] = assay: Potentiation of neomycin-induced antibacterial activity against Staphylococcus aureus ATCC 25923 assessed as reduction in […] MIC incubated for 20 hrs by serial dilution broth microplate method; assay type: functional, organism-based
[10] = target: T1, Methicillin resistance mecR1 protein (Staphylococcus aureus); assay: Inhibition of MecR1 in methicillin-resistant Staphylococcus aureus HEMSA assessed as reduction in oxacillin A MIC at 0.125 mM incubated for 20 hrs by serial dilution broth microplate method
How it was run: as §1

[11] = target: T1, Methicillin resistance mecR1 protein (Staphylococcus aureus); assay: Inhibition of MecR1 in methicillin-resistant Staphylococcus aureus HEMSA assessed as reduction in ciprofloxacin MIC at 0.125 mM incubated for 20 hrs by serial dilution broth microplate method
How it was run: as §1

Staphylococcus aureus [12] = assay: Potentiation of […] antibacterial activity against Staphylococcus aureus ATCC 25923 assessed as reduction in cloxacillin MIC incubated for 20 hrs by serial dilution broth microplate method; assay type: functional, organism-based
Staphylococcus aureus [13] = assay: Potentiation of ciprofloxacin -induced antibacterial activity against Staphylococcus aureus ATCC 25923 assessed as reduction in […] MIC incubated for 20 hrs by serial dilution broth microplate method; assay type: functional, organism-based
Staphylococcus aureus [14] = assay: Antimicrobial activity against Staphylococcus aureus ATCC 25923 incubated for 20 hrs by serial dilution broth microplate method; assay type: functional; settings: ATCC 25923, 20 h
How it was run: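 Broth dilution per CLSI in Mueller-Hinton broth, serial two-fold dilutions; compounds alone against reference strain, inoculum from suspension at OD 0.5 diluted 1:100; read after 20 h at 37 °C. MIC taken as lowest concentration inhibiting growth.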

Staphylococcus aureus [15] = assay: Antimicrobial activity against Staphylococcus aureus ATCC 25923 incubated for 20 hrs in presence of sulbactam by serial dilution broth microplate method; assay type: functional; settings: ATCC 25923, 20 h
Staphylococcus aureus [16] = assay: Antimicrobial activity against methicillin-resistant Staphylococcus aureus HEMSA incubated for 20 hrs in presence of sulbactam by serial dilution broth microplate method; assay type: functional
How it was run: as §2

[17] = target: T1, Methicillin resistance mecR1 protein (Staphylococcus aureus); assay: Inhibition of MecR1 in methicillin-resistant Staphylococcus aureus HEMSA assessed as reduction in ampicillin and sulbactam MIC at 0.0078 mM incubated for 20 hrs by serial dilution broth microplate method
How it was run: as §1

[18] = target: T1, Methicillin resistance mecR1 protein (Staphylococcus aureus); assay: Inhibition of MecR1 in methicillin-resistant Staphylococcus aureus HEMSA assessed as reduction in cloxacillin MIC at 0.0078 mM incubated for 20 hrs by serial dilution broth microplate method
How it was run: as §1

Staphylococcus aureus [19] = assay: Potentiation of oxacillin-induced antibacterial activity against Staphylococcus aureus ATCC 25923 assessed as reduction in oxacillin MIC at 0.0039 mM incubated for 20 hrs by serial dilution broth microplate method; assay type: functional
[20] = target: T1, Methicillin resistance mecR1 protein (Staphylococcus aureus); assay: Inhibition of MecR1 in methicillin-resistant Staphylococcus aureus HEMSA assessed as reduction in ciprofloxacin MIC at 0.0078 mM incubated for 20 hrs by serial dilution broth microplate method
How it was run: as §1

[21] = target: T1, Methicillin resistance mecR1 protein (Staphylococcus aureus); assay: Inhibition of MecR1 in methicillin-resistant Staphylococcus aureus HEMSA assessed as reduction in neomycin MIC at 0.0078 mM incubated for 20 hrs by serial dilution broth microplate method
How it was run: as §1

[22] = target: T1, Methicillin resistance mecR1 protein (Staphylococcus aureus); assay: Inhibition of MecR1 in methicillin-resistant Staphylococcus aureus HEMSA assessed as reduction in oxacillin A MIC at 0.0078 mM incubated for 20 hrs by serial dilution broth microplate method
How it was run: as §1

Row | SMILES | Activity (Staphylococcus aureus [5]) | Ratio (Staphylococcus aureus [7]) | MIC (Staphylococcus aureus [8]) [µM] | Activity (Staphylococcus aureus [9]) | Activity (Staphylococcus aureus [12]) | Activity (Staphylococcus aureus [13]) | MIC (Staphylococcus aureus [14]) [µM] | further results
1 | O=C1NC(N2CCNCC2)=N/C1=C\c1c2ccccc2cc2ccccc12 | inactive | 1 | 500 (≈ 178 µg/mL) | inactive | inactive | inactive | 500 (≈ 178 µg/mL) | inhibition [1]: inactive; fold change (FC) (Staphylococcus aureus [2]): 2; fold change (FC) [3]: 8; viability at 48 h, 125 µM [4]: 91%; inhibition [6]: inactive; fold change (FC) [10]: 64; inhibition [11]: inactive
2 | CC1(C)S[C@@H]2[C@H](NC(=O)[C@H](N)c3ccccc3)C(=O)N2[C@H]1C(=O)O [AMPICILLIN] |  | 370 |  |  |  |  |  | MIC (Staphylococcus aureus [15]): 0.54 µM; MIC (Staphylococcus aureus [16]): 200 µM
3 | O=C1NC(N2CCNCC2)=N/C1=C\c1ccc2c(c1)Cc1ccccc1-2 | inactive | 2 | 31.3 (≈ 10.8 µg/mL) | inactive | inactive | inactive | 15.6 (≈ 5.37 µg/mL) | inhibition [17]: inactive; fold change (FC) [18]: 8; fold change (FC) (Staphylococcus aureus [19]): 2; inhibition [20]: inactive; inhibition [21]: inactive; inhibition [22]: inactive
